Structures are written as SMILES.

A short description of the data set: Toxicity liver stage against HepG2, at 10uM. The class given is cell-based. On the set-up: test concentration 10 uM, cell line HepG2-A16-CD81EGFP. Conditions: human, HepG2-A16-CD81EGFP cells; read-out: INHIBITION
The procedure, abridged:
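Uninfected HepG2-A16-CD81EGFP cells, 3 × 10^3 per well, 1536-well, plated on prespotted compound at 10 μM final, parasite-free screening media added to match infected plates; puromycin 10 μM positive, DMSO 0.5% negative; run in parallel with 48 h PbLuc assay at 37 °C, 5% CO2; viability by CellTiter-Glo luminescence, normalized to controls.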
With `Cc1noc2ncnc(N(C)Cc3ccco3)c12`, the cytotoxicity at 10 µM is 2.57%.

Take `COc1ccc(CN2CCCCCC2c2cccs2)c(OC)c1` (centres undefined): the cytotoxicity at 10 µM was determined as 11%.

Regarding `CN(C)CCCn1cnc2cc(NC(=O)c3n[nH]c4c3CCC4)ccc21`, the cytotoxicity at 10 µM was -5.3%.

Take `c1cnc(N2C[C@H]3CCC[C@@H](CN4CCCC4)[C@H]3C2)nc1`: the cytotoxicity at 10 µM is -4.22%.

As to `CC(=O)N1CCCC2(C1)CN(C(=O)C1CCCCC1)CCO2` (centres undefined), the cytotoxicity at 10 µM turned out to be 2.08%.

With `CC(=O)N1CCC2(C1)CN(C(=O)C1CCOC1)C2` (centres undefined), the cytotoxicity at 10 µM stood at 4.88%.

In the case of `CC(C)NC(=O)C1CN(C(=O)Cc2cccc(F)c2)CC12CCOCC2` (centres undefined), the cytotoxicity at 10 µM was determined as 4.58%.

As to `Cc1cccc(CN2CCC3(CCCN(C(=O)CN(C)C)C3)C2=O)n1` (centres undefined), the cytotoxicity at 10 µM was -3.49%.

In the case of `O=c1[nH]nc2nc(N3CCSCC3)ccn12`, the cytotoxicity at 10 µM is -13.5%.

As for `O=C(Cn1ccc2c(Cl)cccc21)N1CCC2(CC1)OCCO2`, the cytotoxicity at 10 µM amounted to 14.2%.

For the compound `O=C1CC2(CCN(c3nncs3)C2)CN1c1ccccc1` (centres undefined), the cytotoxicity at 10 µM was -8.25%.

As to `CC(C)CC(=O)N1CC[C@@H]2[C@H](CC1)N(S(C)(=O)=O)CCS2(=O)=O`, the cytotoxicity at 10 µM was -11.4%.

As to `O=C(NCC1CC1)C1CN(C(=O)c2cccs2)CC12CCOCC2` (centres undefined), the cytotoxicity at 10 µM is -14%.

Take `CCc1nc(NCCCn2cccn2)c2c(n1)c(C)nn2C`: the cytotoxicity at 10 µM was 6.41%.

As for `Cc1nn(CC(=O)N2CCN(c3ccccc3F)CC2)c(C)c1Cl`, the cytotoxicity at 10 µM was -12.6%.

On to `CC(NC(=O)C1CC1)c1cc(O)nc(-c2cccnc2)n1` (centres undefined), for which the cytotoxicity at 10 µM is 2.67%.

Regarding `CS(=O)(=O)N1CCCC1c1ccnc2nccn12` (centres undefined), the cytotoxicity at 10 µM is -2.62%.

As to `Cc1cc2ccncc2n1CC1(O)CCN(C(=O)c2cccnc2)CC1`, the cytotoxicity at 10 µM was 4.18%.

On to `O=C(CC1CCN(c2cccnn2)CC1)NCCO`, for which the cytotoxicity at 10 µM was 0.308%.

With `O=C1NC2(CCCN(C(=O)CCn3cccn3)C2)Oc2ccccc21` (centres undefined), the cytotoxicity at 10 µM is -6.19%.

With `CC(=O)N1CCCC1c1nc(C)c2c(n1)N(Cc1ccccn1)CCC2` (centres undefined), the cytotoxicity at 10 µM turned out to be 0.711%.

As for `CCCC(=O)N1CCCC(c2ccccn2)C1` (centres undefined), the cytotoxicity at 10 µM worked out at 0.0858%.

With `Cc1cnc(-c2nc(O)c3c(n2)CN(C(=O)C2CC2)CC3)cn1`, the cytotoxicity at 10 µM was -6.74%.

In the case of `Cc1cc(-c2cnn(CCNC(=O)c3cnn(C)c3)c2C2CC2)on1`, the cytotoxicity at 10 µM is -5.58%.

`Cc1ccc(S(=O)(=O)N2CCC(O)(CN(C)C)C2)cc1` (centres undefined): the cytotoxicity at 10 µM is -7.02%.

`Cc1nnc(CN(C)CC(=O)NC(C)(C)c2ccc(F)cc2)n1C`: the cytotoxicity at 10 µM was -4.25%.

Regarding `COc1cc(C(=O)NC2COc3ccccc3C2)ccc1OCC(N)=O` (centres undefined), the cytotoxicity at 10 µM is -22.8%.

As for `CC1(C)CN(C(=O)c2cc(F)cc3[nH]cnc23)CCS1`, the cytotoxicity at 10 µM was -7.36%.

As to `CC(NC(=O)CCn1cccn1)c1ccc(-n2ccnn2)cc1` (centres undefined), the cytotoxicity at 10 µM was -1.99%.

In the case of `CC(C)Oc1ccc(CN)c(C(F)(F)F)c1`, the cytotoxicity at 10 µM came out at 0.71%.

As for `CCn1nc(C)cc1C(=O)OCC1CC(=O)N(Cc2ccccc2)C1` (centres undefined), the cytotoxicity at 10 µM turned out to be 6.68%.

Turning to `Cc1ncccc1C(=O)NCC(C)Oc1ccc(F)cc1` (centres undefined), the cytotoxicity at 10 µM is -4.08%.

Turning to `COc1ccc(CNCC2CN(C3CC3)CCO2)cc1C` (centres undefined), the cytotoxicity at 10 µM was -8.01%.

`COc1ccc(-c2nnc(CN3CCNC(=O)C3)o2)cc1`: the cytotoxicity at 10 µM was -2.27%.

For `COc1ccc(C(=O)Nc2c(C)nn(C(C)C)c2C)cc1`, the cytotoxicity at 10 µM was -3.13%.

Regarding `Cc1ccc(NC(=O)c2ccc(CC3CC(=O)NC3=O)cc2)cc1O` (centres undefined), the cytotoxicity at 10 µM was 4.99%.

On to `CC(CC#N)N1CCN(C(=O)OC(C)(C)C)CC1` (centres undefined), for which the cytotoxicity at 10 µM was -2.72%.

Regarding `CCOc1ccc(N(C)S(=O)(=O)c2c[nH]c(C(C)C)n2)cc1`, the cytotoxicity at 10 µM was -4.52%.

`CC(Cc1ccco1)NC(=O)C1=NN(c2ccccc2)C(=O)CC1` (centres undefined): the cytotoxicity at 10 µM turned out to be 0.537%.

Consider `COCCCNC(=O)NCc1ccc(N2CCOC(C)C2)nc1` (centres undefined), for which the cytotoxicity at 10 µM is -5.82%.

On to `CC(=O)N1CCC(Nc2cccc(OC(F)F)c2C)CC1`, for which the cytotoxicity at 10 µM is -15.1%.

Regarding `CN(CCN1CCOC1=O)CC(=O)Nc1cc(F)cc(F)c1`, the cytotoxicity at 10 µM was -49.5%.

Consider `Cc1nn(C)c(Cl)c1CN1CCN(c2nccs2)C(C)C1` (centres undefined), for which the cytotoxicity at 10 µM was -27.1%.

As for `CC(NC(=O)N1CCN(c2cccs2)CC1)c1ccncc1` (centres undefined), the cytotoxicity at 10 µM is 15.8%.

In the case of `CN1CCN(Cc2cccc(NCc3cc[nH]n3)c2)CC1`, the cytotoxicity at 10 µM was 11.2%.

On to `OC(CN1CCCc2ccc(F)cc21)Cn1cccn1` (centres undefined), for which the cytotoxicity at 10 µM was found to be 5.95%.

Regarding `Cc1ccccc1C(=O)CN1C(=O)c2ccccc2CS1(=O)=O`, the cytotoxicity at 10 µM is -10.1%.

`c1ccc2oc(NC3CCCN(Cc4noc(C5CC5)n4)C3)nc2c1` (centres undefined): the cytotoxicity at 10 µM is -0.989%.

Consider `CCN(Cc1ccco1)C(=O)c1cc(OC)c2c(c1)OCCO2`, for which the cytotoxicity at 10 µM was -4.22%.

Regarding `CCc1cnc(CN(C)C2CCN(CCc3ccccn3)C2)o1` (centres undefined), the cytotoxicity at 10 µM is -14.2%.

With `CC(=O)Nc1nc2c(s1)C1(CCN(C)CC1)Nc1ccccc1S2`, the cytotoxicity at 10 µM is -14.5%.

Take `Cc1ccc(N2CCC(C3CCN(CC(C)C)CC3)C2)nn1` (centres undefined): the cytotoxicity at 10 µM is -6.81%.

Regarding `O=C1NCCCc2[nH]c(C3CCN(C(=O)C4CC4)CC3)nc21`, the cytotoxicity at 10 µM was -3.46%.

For `O=C1CC(NCc2ccc(Cl)s2)CN1Cc1cccc(F)c1` (centres undefined), the cytotoxicity at 10 µM is -0.73%.

On to `Cc1nc(CN2CCCC(Cn3cc(CCO)nn3)C2)c2ccccn12` (centres undefined), for which the cytotoxicity at 10 µM came out at 3.28%.

As to `CC(=O)N1CCCn2nc(CNc3cc(C)ncn3)cc2C1`, the cytotoxicity at 10 µM came out at 5.19%.

As to `CCc1nc(CN(C)C(=O)C2CCC(=O)N(CC3CCCCC3)C2)no1` (centres undefined), the cytotoxicity at 10 µM came to 4.46%.

`O=c1[nH]nc(CCCN2CCOCC2)n1Cc1cccc(F)c1`: the cytotoxicity at 10 µM was found to be 7.04%.

For `Cc1cccnc1CNCC1(O)CCCN(CC2CCC2)C1=O` (centres undefined), the cytotoxicity at 10 µM is -5.51%.

`Cc1ccc(C)c(OCc2cc(C(=O)N(C)CC(O)CO)no2)c1` (centres undefined): the cytotoxicity at 10 µM is 2.55%.

As to `COc1ccc(CCN(C)C(=O)CN2C(=O)OC[C@@H]2C(C)C)cc1OC`, the cytotoxicity at 10 µM was -11%.

Consider `CCN(Cc1ccncc1)C(=O)C(C)n1ccnc1C(C)C` (centres undefined), for which the cytotoxicity at 10 µM turned out to be 2.79%.

Consider `Cc1nsc(NC(=O)N2CCCC2C)n1` (centres undefined), for which the cytotoxicity at 10 µM was -38.7%.

In the case of `COCCCN(Cc1cnc(N2CCCC2)nc1)C1CCN(C)CC1`, the cytotoxicity at 10 µM was -10.3%.

For `COCCNC(=O)c1cc(S(=O)(=O)N2CCCC2)cs1`, the cytotoxicity at 10 µM turned out to be 6.15%.

`CN(C)Cc1nnc(C2CCN(c3nccc(N)n3)CC2)n1C1CC1`: the cytotoxicity at 10 µM was -1.99%.

For the compound `CCCn1c(C)c(CC(=O)NC)c2c1CC(C)(C)CC2=O`, the cytotoxicity at 10 µM was -6.05%.

For `CC(C)N1CCC(NCc2cccnc2N(C)C)CC1`, the cytotoxicity at 10 µM amounted to 21%.

For the compound `CCC1CN(C(=O)c2ccccc2N2CCCC2)CCN1C(C)C` (centres undefined), the cytotoxicity at 10 µM is -9.78%.

For the compound `CCc1csc(C2CCCN(C(=O)c3cnc[nH]3)C2)n1` (centres undefined), the cytotoxicity at 10 µM was determined as 1.78%.

For `CCOc1ccc(Cl)c(C(=O)N2CCN(c3ccncc3)CC2)n1`, the cytotoxicity at 10 µM was -5.44%.

For `CC(Cn1cccn1)NCCCc1nc(-c2cccs2)no1` (centres undefined), the cytotoxicity at 10 µM is -9.8%.

Take `CC(C(=O)N1CCCN(c2ccc(C#N)cc2)CC1)n1cccn1` (centres undefined): the cytotoxicity at 10 µM was -3.02%.

Take `Cc1ncsc1C(=O)NCCNC(=O)c1cccs1`: the cytotoxicity at 10 µM was -8.83%.

Regarding `Cc1ccccc1C1(C(=O)NCCN2CCCCC2C)CCOCC1` (centres undefined), the cytotoxicity at 10 µM was -1.69%.

Turning to `Cc1noc(C2CCCN(C(=O)CCNc3ncccn3)C2)n1` (centres undefined), the cytotoxicity at 10 µM is -8.27%.

Take `CCN(CC1COc2ccccc2O1)C(=O)NCCCn1cncn1` (centres undefined): the cytotoxicity at 10 µM was -9.27%.

Regarding `Cn1cc(C(=O)CC2CCCN2C(=O)c2ccncc2F)cn1` (centres undefined), the cytotoxicity at 10 µM came to 0.555%.

On to `CC(C(=O)N1CCN(c2ncccn2)CC1)n1cncn1` (centres undefined), for which the cytotoxicity at 10 µM was -1.24%.

Regarding `CC(=O)N1CCCN(C(=O)C(C)n2cncn2)CC1` (centres undefined), the cytotoxicity at 10 µM was -0.227%.

Consider `O=C(c1cccc2c1OCCO2)N1CCCCC1Cn1cccn1` (centres undefined), for which the cytotoxicity at 10 µM was -4.94%.

For the compound `CCOC(=O)N1CCN(Cc2ccc(OCc3nccn3C)cc2)CC1`, the cytotoxicity at 10 µM was -9.34%.

With `Cc1ccc(C(=O)Nc2cn[nH]c2)cc1C`, the cytotoxicity at 10 µM amounted to 0.762%.

`CN(CC(=O)N1CCCC1Cn1cccn1)C1CC1` (centres undefined): the cytotoxicity at 10 µM is -9.39%.

As for `c1cnn(CCN2CCOC(Cn3cncn3)C2)c1` (centres undefined), the cytotoxicity at 10 µM is -0.498%.

Turning to `CC(NC(=O)NCc1cccnc1N1CCCCC1)c1nccs1` (centres undefined), the cytotoxicity at 10 µM was -7.95%.

In the case of `COc1ccc(C(C)N2CCN(Cc3nccn3C)CC2)cc1Cl` (centres undefined), the cytotoxicity at 10 µM is -8.31%.

Take `Cc1cccnc1CNc1cc(N2CCCC2CO)ncn1` (centres undefined): the cytotoxicity at 10 µM is -10.3%.

As to `CC(C)(C)c1cn2nc(N3CCCC3Cn3cncn3)sc2n1` (centres undefined), the cytotoxicity at 10 µM worked out at 1.43%.

For `Cc1cc(C(=O)NCCN2CCN(S(C)(=O)=O)CC2)no1`, the cytotoxicity at 10 µM is -6.29%.

Turning to `O=C(NC1CCCC1)c1cc(C2CCCNC2)n[nH]1` (centres undefined), the cytotoxicity at 10 µM came out at 5.27%.

As to `O=C(NCc1cncc2c1CCN(Cc1cccc(F)c1)C2)C1CC1`, the cytotoxicity at 10 µM is -8.16%.

Turning to `O=C(c1ccccc1F)N1C[C@@H]2COC[C@]2(COCc2cccnc2)C1`, the cytotoxicity at 10 µM stood at 6.27%.

With `CC(C)N1CCOCC2(CN(Cc3nccs3)CCO2)C1` (centres undefined), the cytotoxicity at 10 µM was -0.653%.

As to `O=C(c1ccc(F)cc1)N1C[C@@H]2OCCN(c3ncccn3)[C@@H]2C1`, the cytotoxicity at 10 µM is -9.55%.

For the compound `Cc1ccc(CN2Cc3nnn(C)c3C(COCCN(C)C)C2)s1` (centres undefined), the cytotoxicity at 10 µM is -7.25%.

On to `O=C(Cc1cccc(F)c1)N1C[C@H]2CN(Cc3ccccn3)C[C@H]2C1`, for which the cytotoxicity at 10 µM was -2.25%.

As for `OC(CN1CCN(Cc2cccnc2)CC1)c1cccs1` (centres undefined), the cytotoxicity at 10 µM was -5.62%.

In the case of `CNC(=O)[C@H]1C[C@H]2OCC[C@H]2N(Cc2ccc(C)o2)C1`, the cytotoxicity at 10 µM came out at 11.8%.

Values taken from ChEMBL document CHEMBL4513216, “Probing the Open Global Health Chemical Diversity Library for Multistage-Active Starting Points for Next-Generation Antimalarials” (ACS Infect Dis, 2020).
